Reference: ChEMBL document CHEMBL1148785, “Second generation tetrahydroquinoline-based protein farnesyltransferase inhibitors as antimalarials” (J Med Chem, 2007)

What was measured:
Plasmodium falciparum [1] = assay: Inhibition of Plasmodium falciparum protein farnesyltransferase at 50 nM by scintillation proximity assay
Plasmodium falciparum [2] = assay: Inhibition of Plasmodium falciparum protein farnesyltransferase at 5 nM by scintillation proximity assay
Plasmodium falciparum [3] = assay: Inhibition of Plasmodium falciparum protein farnesyltransferase at 0.5 nM by scintillation proximity assay
[4] = Inhibition of Plasmodium falciparum protein farnesyltransferase by scintillation proximity assay
Plasmodium falciparum [5] = assay: Antimalarial activity against Plasmodium falciparum 3D7; assay type: functional; settings: Plasmodium falciparum, 3D7; read-out: ED50 (the source's name)
Summary of the method: (§1)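 Asynchronous culture in type A+ erythrocytes at 0.5% parasitemia and 0.5% hematocrit, grown in RPMI-1640 with 20% heat-inactivated human A+ plasma. Compound was serially diluted from a top final 5 µM, with DMSO vehicle as 100% growth. Plates ran 48 h at 37 °C under 5% CO2/5% O2/90% N2, then [3H]-hypoxanthine (0.3 µCi) for 24 h. Filter-harvested counts were corrected for the uninfected-RBC background. ED50 by linear regression; duplicates averaged.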

Plasmodium falciparum [6] = assay: Antimalarial activity against Plasmodium falciparum K1; assay type: functional; settings: Plasmodium falciparum, K1; read-out: ED50 (the source's name); summary of the method: as §1
[7] = target: Protein farnesyltransferase (Rattus norvegicus); assay: Inhibition of protein farnesyltransferase

SMILES | inhibition (Plasmodium falciparum [1]) [%] | inhibition (Plasmodium falciparum [2]) [%] | inhibition (Plasmodium falciparum [3]) [%] | IC50 [4] [nM] | EC50 (Plasmodium falciparum [5]) [nM] | EC50 (Plasmodium falciparum [6]) [nM] | IC50 [7] [nM]
CC(C)COC(=O)N1CCC(CN(C2Cc3cc(C#N)ccc3N(Cc3cncn3C)C2)S(=O)(=O)c2ccccn2)CC1 (stereo not given) | 100 | 12 | 88 | 1.4 | 62 | 62 | 25
CCOC(=O)N1CCC(CN(C2Cc3cc(C#N)ccc3N(Cc3cncn3C)C2)S(=O)(=O)c2ccccn2)CC1 (stereo not given) | 100 | 46 | 95 | 0.5 | 55 | 40 | 5.5
Cn1cnc(S(=O)(=O)N(Cc2ccc(-n3cccn3)cc2)C2Cc3cc(C#N)ccc3N(Cc3cncn3C)C2)c1 (stereo not given) | 98 | 98 | 56 | 0.5 | 42 | 38 | 2.6

More lines, now with the values ahead:

inhibition (Plasmodium falciparum [1]) [%] | inhibition (Plasmodium falciparum [2]) [%] | inhibition (Plasmodium falciparum [3]) [%] | IC50 [4] [nM] | EC50 (Plasmodium falciparum [5]) [nM] | EC50 (Plasmodium falciparum [6]) [nM] | IC50 [7] [nM] | SMILES
94 | 20 | 63 | 7 | 150 | 330 | 16 | Cn1cncc1CN1CC(N(CC2CCN(C(=O)c3ccccc3)CC2)S(=O)(=O)c2ccccn2)Cc2cc(C#N)ccc21 (stereo not given)
96 | 36 | 88 | 0.6 | 20 | 76 | 7.8 | Cn1cncc1CN1CC(N(CC2CCN(C(=O)CC(C)(C)C)CC2)S(=O)(=O)c2ccccn2)Cc2cc(C#N)ccc21 (stereo not given)
